Screens from PubChem BioAssay.
In the library only some 3% were active in any assay of this set; here they are far more common.
NRP1-CendR mod – modulators of CendR peptide binding to human neuropilin-1 | actives 0.85% (n = 360,000) | inhibition, % at 25 µM | AID 602438 | FAM-RPARPAR peptide binding to NRP-1, fluorescence polarization;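 active = inhibition or corrected inhibition above about 18%, plus a signal ratio from 0.5 to 1.5, limit read from the data, passing the limit was not always enough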
Target sequence (O14786 whole entry, looked up): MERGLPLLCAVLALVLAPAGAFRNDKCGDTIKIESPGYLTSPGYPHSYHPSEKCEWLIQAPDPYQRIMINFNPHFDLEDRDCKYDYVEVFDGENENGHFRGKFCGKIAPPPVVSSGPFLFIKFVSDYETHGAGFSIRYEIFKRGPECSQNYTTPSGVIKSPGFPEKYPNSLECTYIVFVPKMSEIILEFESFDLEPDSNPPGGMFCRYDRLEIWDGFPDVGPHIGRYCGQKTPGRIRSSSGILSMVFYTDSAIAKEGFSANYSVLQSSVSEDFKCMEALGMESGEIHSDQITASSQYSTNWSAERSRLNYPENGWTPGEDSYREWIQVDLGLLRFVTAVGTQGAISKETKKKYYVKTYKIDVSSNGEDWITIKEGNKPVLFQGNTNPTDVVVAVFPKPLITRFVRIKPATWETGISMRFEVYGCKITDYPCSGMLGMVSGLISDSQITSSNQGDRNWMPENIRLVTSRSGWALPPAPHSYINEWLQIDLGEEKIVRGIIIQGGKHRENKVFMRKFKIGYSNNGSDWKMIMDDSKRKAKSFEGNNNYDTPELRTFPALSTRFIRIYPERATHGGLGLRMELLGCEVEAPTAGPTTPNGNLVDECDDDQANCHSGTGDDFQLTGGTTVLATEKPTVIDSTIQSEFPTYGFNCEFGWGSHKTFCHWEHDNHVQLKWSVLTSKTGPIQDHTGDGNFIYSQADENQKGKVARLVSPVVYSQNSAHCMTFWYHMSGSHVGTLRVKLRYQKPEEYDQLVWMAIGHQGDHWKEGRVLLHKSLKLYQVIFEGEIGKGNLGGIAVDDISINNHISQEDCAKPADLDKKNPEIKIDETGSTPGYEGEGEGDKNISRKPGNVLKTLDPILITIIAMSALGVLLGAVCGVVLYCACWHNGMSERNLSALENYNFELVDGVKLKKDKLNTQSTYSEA
T cruzi inh – blocks replication of Trypanosoma cruzi. T. cruzi beta-gal in NIH3T3, luminescence, 90 h. inhibition, % (no concentration beside the values). actives 1.4% (n = 300,000). AID 1885;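 active = mean inhibition across valid replicates above about 55%, limit read from the data; inconclusive = mean below that limit but half or more replicates reach it; inactive = mean below it, under half of replicates reach it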;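 note: signal also drops with host cell toxicity which is not excluded here; 0% = plate median of DMSO wells and 100% = zero luminescence signal; higher percent means less beta-gal luminescence so fewer parasites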
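System: NIH/3T3 fibroblasts plus reporter T. cruzi. Medium: DMEM plus 2% FBS. Probe or stimulus: 5000 reporter trypomastigotes per well. Compound: single 50 nL compound addition per well in DMSO. Incubation: co-culture of at least 90 h after 3 h attachment. Detection: GalScreen β-gal luminescence, detergent lysis, 60 min. Evaluation: parasite load inhibition, %.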
HIF act – HIF pathway transcriptional activation. U2OS HRE-luciferase reporter, luminescence; normalized: DMSO 0%, desferrioxamine 100%. activation, % at 7.5 µM (by protocol). actives 0.32% (n = 300,000);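 active = mean activation of at least 10% of the iron chelator positive control signal, with at least half of replicates also reaching 10%; inconclusive = mean and replicate majority disagree about reaching 10%; inactive = mean and most replicates under 10%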
V-ATPase pHluor – alters yeast V-ATPase proton transport. S. cerevisiae, pHLuorin cytosolic pH fluorescence. response, % at 10 µM. actives 0.37% (n = 350,000). AID 504577; in the data active = response mostly above about 7.3%, no sharp cut-off; inactive = mostly below about 5.4%; note: actives read high
Yeast superoxide – lowers age-related superoxide in aged yeast cells; S. cerevisiae aged cells, superoxide DHE fluorescence; active compounds read low; superoxide response (% of plate mean), % at 10 µM; actives 0.18% (n = 330,000);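 active = superoxide response under a set limit, about three screen SD below normal, cut at about 65% in these data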;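 note: yeast aged for seven days with compound at 30 °C before DHE staining; 100% = average MFI of all compound-treated wells on the plate with controls excluded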
AI-2 QS modul – modulators of Vibrio harveyi AI-2 quorum sensing system; activity change, % at 7.5 µM; Vibrio harveyi JMH597 AI-2 luminescence/OD600 ratio, 9 h; active compounds read low; strain lacks LuxN and CqsS sensors; 0 = neutral-control median; actives 0.4% (n = 300,000); in the data active = activity change below about -75%, passing the limit was not always enough; inconclusive = no clear call, values can overlap the other calls;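 note: luminescence divided by OD600 gain over 9 h not by final OD600 alone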
* marks the source's active call; other numbers are inactive results; ? = inconclusive; / = no result given.

SMILES	NRP1-CendR mod	T cruzi inh	HIF act	V-ATPase pHluor	Yeast superoxide	AI-2 QS modul
CCOC(=O)c1sc(=S)n(-c2ccccc2)c1N	-8	-4	0	1	99	20
CCN1c2ccccc2-c2nc3ccccc3n2C1c1ccncc1 (centres undefined)	-4	-8	0	-2	82	21
COc1cc(C(c2sc3ncnn3c2O)N2CCN(c3ccccc3F)CC2)cc(OC)c1OC (centres undefined)	0	17	0	-2	112	20
C[C@H]1CN([C@@H](C)CO)C(=O)CCCn2nncc2CO[C@H]1CN(C)C(=O)CCC(F)(F)F	3	/	/	2	/	/
C=CCNC(=O)CCCCCNS(=O)(=O)c1ccc(OC)cc1	-1	-22	0	-1	122	2
COc1ccc(-n2c(SCc3ccc([N+](=O)[O-])cc3)nnc2-c2ccc(C)cc2)cc1	2	70*	0	4	95	28
CC1=C(C(=O)N2CCc3ccccc32)C2(CCC(C)CC2)OC1=O (centres undefined)	11	60*	-1	2	111	14
O=C(CN1C(=O)c2ccccc2S1(=O)=O)NCCc1ccccc1	-3	-9	-36	-5	107	-4
O=C(CN1CCN(c2ccccn2)CC1)Nc1ccc2ccccc2c1	5	/	/	-2	95	11
Cc1cc(C)c(C(=O)Cn2cnc3cc([N+](=O)[O-])ccc3c2=O)cc1C	-8	68*	0	0	116	6
C/C=C/c1cccc(-c2nc(C(=O)N3CCCCC3)cc3c2[C@H](CCO)N(C(=O)NC(C)C)C3)c1	22*	/	/	/	/	/
C/C(=N/NC(=S)Nc1cccc(C)c1)c1cccc([N+](=O)[O-])c1	-2	56*	0	-1	107	17
Fc1ccc(C2=CC(c3ccco3)n3ncnc3N2)cc1 (centres undefined)	38*	-15	-1	0	87	8
Cc1c(C(=O)/C=C/N(C)C)nnn1-c1ccc(F)c(Cl)c1	38*	18	0	4	95	-5
CCOC(=O)c1nc2ccccc2nc1C	-2	2	0	3	79	15
CCCNC1=C(N(C(C)=O)c2cccc(F)c2)C(=O)c2ccccc2C1=O	-6	55*	-1	-2	117	30
CN(c1ccccc1)c1nc(N)c([N+](=O)[O-])c(Nc2ccccc2F)n1	-12	37	2	2	98	10
COCCNC(=O)/C(C#N)=C/c1cc(C)n(-c2ccc(C)cc2)c1C	27*	10	2	11	78	8
COCCNC(=O)C1(C)Cc2c(-c3cccc(C(N)=O)c3)ccnc2O1 (centres undefined)	-13	/	/	/	/	/
O=C(c1ccc(CS(=O)(=O)c2ccc(Br)cc2)o1)N1CCN(c2ccccn2)CC1	6	8	/	4	94	21
Cc1ccc2c(c1)C(c1ccncc1)=NNC(c1ccccc1)=N2	-4	13	2	-3	105	11
COc1ccccc1N(CC(O)CN1C(C)CCCC1C)S(=O)(=O)c1ccccc1 (centres undefined)	2	2	1	-2	124	4
CN1CCN(CC(O)COc2ccccc2)CC1 (centres undefined)	-5	29	-1	-3	92	/
CC(C)(C)c1ccc(Cn2c(=N)n(CC(O)c3ccco3)c3ccccc32)cc1 (centres undefined)	-75	60*	-7	-3	81	18
C#CCOCCOCCOCCNc1nc(N2CCN(C(=O)CCCCCCCCCCNC(=O)[C@H](CCCCN)n3cc(C)nn3)CC2)nc(N2CCN(C(=O)CCCCCCCCCCNC(=O)[C@H](CCCN=C(N)N)n3cc(C[C@@H](C)CC)nn3)CC2)n1	/	/	/	/	110	/
SMILES	NRP1-CendR mod	T cruzi inh	HIF act	V-ATPase pHluor	Yeast superoxide	AI-2 QS modul
CC(C)(O)[C@@H]1CC(=O)[C@]2(C)[C@H](CC[C@@]3(C)[C@H](c4ccoc4)OC(=O)[C@H]4O[C@]432)[C@@]1(C)/C=C\C(=O)O	26*	/	/	1	103	/
COc1ccc(NC(=S)NC(NC(=O)c2cccc(Cl)c2)C(Cl)(Cl)Cl)c([N+](=O)[O-])c1 (centres undefined)	-2	73*	0	1	95	12
O=C(O)c1ccc2c(c1)[C@@H]1C=CC[C@@H]1[C@H](c1ccccn1)N2	32*	-3	0	1	100	-4
N/C(CSc1ccc(Cl)cc1)=N\S(=O)(=O)c1ccc(Cl)cc1	29*	/	/	1	111	17
CCOC12NC(=O)CC(=O)N1C(c1ccccc1)=CS2 (centres undefined)	-6	-3	1	-2	112	37
NS(=O)(=O)c1ccc(CNC(=O)/C=C/c2ccccc2[N+](=O)[O-])cc1	0	-5	0	-2	104	14
O=C(O)CSc1nnc(CNc2ccccc2Cl)n1-c1ccccc1	0	-4	0	2	118	7
CC(=O)Nc1ccc(NC(=O)Cc2ccc(-c3ccccc3)cc2)cc1	-5	-14	-33	0	104	20
Cc1ccc(S(=O)(=O)N2CCOC23CCN(C(=O)c2cc(Cl)ccc2Cl)CC3)cc1	3	10	70*	-6	129	-1
CCN(CC)c1ccc(C(=C2C=CC(=[N+](CC)CC)C=C2)c2ccc(N(CC)CC)cc2)cc1	30*	/	/	-2	/	/
Cc1c(C(=O)NCC2CCCO2)oc2ccc(S(=O)(=O)N3CC(C)CC(C)C3)cc12 (centres undefined)	-3	14	0	1	101	2
CC(C)COC(=O)C(N)C(C(=O)OCC(C)C)c1ccccc1 (centres undefined)	30*	0	0	-3	90	-5
Oc1ccccc1/C=N/Nc1ncc(Br)cn1	-7	10	34*	-2	104	11
CCN1CCN(c2ccc(S(=O)(=O)N3CCCCC3)cc2NC(=O)c2ccc([N+](=O)[O-])s2)CC1	6	55*	-1	2	122	7
Nc1ccccc1C#CC(=O)c1ccccc1	-13	?	-2	-4	132	-90*
COC(=O)C1N2C(=O)[C@@H](NC(=O)COc3ccccc3)[C@H]2SC1(C)C (some centres undefined)	31*	-7	1	2	90	22
CCOC(=O)N1CCC(N2CCCC(C(=O)c3cc(F)ccc3OC)C2)CC1 (centres undefined)	0	59*	0	1	103	18
CCCCN(Cc1cc2cc(OC)ccc2[nH]c1=O)C(=O)c1ccccn1	4	1	0	-4	106	8
O=C(Nc1ccc(F)cc1F)c1ccccc1-c1ccccc1	31*	-25	0	10	86	23
Cc1ccc(NS(=O)(=O)c2cc(C(=O)Nc3cccc([N+](=O)[O-])c3)ccc2C)cc1	2	25	0	5	97	21
COc1ccc2cnn(-c3ccccc3)c(=O)c2c1OC	8	-2	1	-2	83	-2
